# Reference: the EternaBench riboswitch data
# Test system: MS2 coat protein
# Assay: apparent Kd, MS2 coat protein; higher = weaker binding; RNA-MaP array; FMN 200 µM where present
# How it was run: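 Each design was made on Illumina sequencing-chip clusters by stalled E. coli RNA polymerase and titrated with SNAP-549-labelled MS2 coat protein from 0.7 or 1.5 nM, doubling to 3 µM, in the absence and then the presence of constant ligand. The buffer was 100 mM Tris-HCl pH 7.5, 80 mM KCl, 4 mM MgCl2, BSA, DTT, yeast tRNA and Tween-20. The apparent Kd is the median of filtered per-cluster fits of binding curves, with green signal normalised to red-channel RNA signal and control-cluster median Fmax.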
# [1] = designed as: OFF switch for flavin mononucleotide, no ligand
# [2] = ligand present: flavin mononucleotide, designed as: OFF switch for flavin mononucleotide
# [3] = designed as: ON switch for flavin mononucleotide, no ligand
# [4] = ligand present: flavin mononucleotide, designed as: ON switch for flavin mononucleotide
Sequence,apparent Kd [1] [nM],apparent Kd [2] [nM],apparent Kd [3] [nM],apparent Kd [4] [nM]
GCUUGUGAAGGAUAUACUGGCGGCAUGCGCUCGACACGCGCACAUGAGGAUCACCCAUGUAGAAGGUCAAACGU,17.2,17.7,,
UUAAUUCGAAACAUGAGGAUCACCCAUGUGUUGUGGUUAAUAUAGGAUAUGUGUAUACUUUUAUGACAGAAGGAUGAUGGUACU,,,14.2,11.8
AAAAAACAUGAGGAUCACCCAUGUGAGGAUAUCUGAAAAAAAAAAAAAAAAAAGAAAAAGAGAAGGCGCAAAGA,124,65.2,,
CGCUAAUUAAUUAUAUUAAUUGUACAGGAUAUGUAACAUGAGGAUCACCCAUGUAUUGGGUUUAAACAGAAGGGUAUAUUAGCG,425,112,,
GGUUGACAAAGUCAACCUUAACGAACAUGAGGAUCACCCAUGUAGGAUAUGCUACUCAAAGAGUAGCAGAAGGACAUGUGUCUU,30,169,,
UAUGGUUAAGUCAGGAUAUGCUCGUAGAGGUCUAUGCAGAAGGGACAUGAGGAUCACCCAUGUAAGGUCGUGUU,39.9,66.3,,
AAGGAUAGAGGAUAUACAUAGAUACAGAUUCGUGUAGAACUACAUGAGGAUCACCCAUGUAGAAGGCUAUCCUA,16.8,46,,
GCACUGGAUGUAGGAUAUCAGGACGAUAAGUCCUGAGAAGGACAUGAGGAUCACCCAUGUACUCAAAACCAGUGCUAUAAUAUA,15.6,23.8,,
GAGUACUUAGGAUAUACAUGAGGAUCACCCAUGUCUAGGCGGCGCUGGGUCCCUCGCAGUAGAAGGAAGCGCUG,24.6,42.3,,
UGGUCCUAGGGAGGAUAUGGGAAGAUACAUGAGGAUCACCCAUGUUUAAGAAUGCCGAGAGGCAACUAGAAGGCCCUAGUACCU,,,439,20.6
AUAAUUUUAUAUUUCUUUUUAUUCAGAAGGCAUAACAUGAGGAUCACCCAUGUAAAUUAAUGUUAUGAGGAUAUGAUUUGGUUA,24.2,105,,
ACACAUGAGGAUCACCCAUGUAGCUGGCGUCUGCACCAGCCACAGGAUAUACGGCAACACAAGCCGUAGAAGGGUGAUAAACAC,,,67.5,21.6
GACAUGAGGAUCACCCAUGUCCGGGCCAAAAGAAGAAAUACCAGAAGGACCGGCAGAAAUGAGCGGUAGGAUAUGGGAUUCGUG,,,36.7,12.1
GCAGUACGCCUGGCAAUUUGCAAGCAGGAUAUCAGGCACCGUGGGACAUGAGGAUCACCCAUGUCUGAGAAGGGCUGGAGUUGC,10.7,23.1,,
UACUUCCGAGGAUAUACAUGAGGAUCACCCAUGUGCUUCAGCAUCUAAUGAUGCAUGGGUAGAAGGCGGUAGUU,58.5,68.1,,
GUUGUUACUGAGGAUAUUAUUUUAUUCGAUUGAUAAGAAGGCAGUACAUGAGGAUCACCCAUGUGGGUAGUUUG,355,586,,
GAUUCACAUGAGGAUCACCCAUGUGAGGAUAUAGUGCAAGAGGUGGAUGCCCACCUCCCUAGAAGGCACACGGG,28.6,24,,
GUCAGCUCGUGAGGAUAUACAACACUGCUUCGGAAGUGUAUUAAGAUCACAUGAGGAUCACCCAUGUAGAAGGCACGAGCUGAU,13.7,225,,
UUAUGGCUAGGAUAUGCACGUGCAUGUUCAAGUCAAAGAAGACAUGAGGAUCACCCAUGUAGAAGGAGCGAUAA,28.8,21.2,,
UUUAGUUCAGGAUAUGUAGAUUUUAACAUGAGGAUCACCCAUGUAGAUCCUGAUCCUGCUACAGAAGGGAAUAUUU,23.1,25.1,,
UGACGUAAAGAGAAGGGCUACUGGUUGAAACCUGCGGCCUCUGGAACAUGAGGAUCACCCAUGUAGCAGGAUAUCUUUGCAUCA,166,18.1,,
UUGGACGUCGUAGGAUAUGUAGGAUAUUCCUACAUGAGGAUCACCCAUGUUGACAUGGAAGAAGGACAGAAGGUCGAUGUCCAU,,,602,9.86
ACAUGAGGAUCACCCAUGUUAUCAGGGACUUCAAUUAUUUCUAGAAGGCUGUUUUCUUGUAAGUCAGAGGAUAUAGAAUUAAAU,14,15.1,,
UCAGGAGUCACAGGAUAUCCGGCAUAGCAUACAGGAGAAGGGUGAUCACGAGCACAUGAGGAUCACCCAUGUGACAUUUGUGGA,,,96.3,83.3
UUAAUUUUACAAGGAUAUCUAUUGUUAUUUCGACUUACAUGAGGAUCACCCAUGUUAAUAUAUUUAGAGAAGGUGUAUUUUCAG,,,99.4,52.4
UUAGAACAUGAGGAUCACCCAUGUGAGGAUAUGCAAUACUAAUAUUAAGAUAAUUAUAGCAGAAGGCACGUAGU,34.3,47.7,,
AUUUUUUAUGUAGGAUAUGCUUGUGGUAAGAUAGCAGAAGGACAUGAGGAUCACCCAUGUUAAUGAUAGAGAUUUUAUGUUGGU,38.8,58.8,,
AGCUACGUUUCGUAGCAGCUAGGUGAGGAUAUUCAAUUUUUCACAUGAGGAUCACCCAUGUAUGUGAAGAAGGCGCCUAGAAAC,,,10.8,5.07

Sequence,apparent Kd [1] [nM],apparent Kd [2] [nM],apparent Kd [3] [nM],apparent Kd [4] [nM]
GGAUUACAUGAGGAUCACCCAUGUGAGGAUAUCGAUGUCCUCAGUAGAGUGCGGGACUCGAGAAGGCACUUGGA,70.1,95.9,,
UGGACCGAGCUGUCGGUUGGCUGGCAGGAUAUGACAUGAGGAUCACCCAUGUGGGAUCUAAAUUGUCAGAAGGGCCGUUCUGGG,212,25.4,,
GGUCAUCAAGUCAGGAUAUCGUCUGGUCAAUCAGGCGAGAAGGGACAUGAGGAUCACCCAUGUCGACUCAUCAG,33.9,139,,
UGGUUGUGAGGAUAUACGUUUUUUAACUUUUGUUUUAUAUUGUAGAAGGCACAUGAGGAUCACCCAUGUUACGU,22.9,30.8,,
UAGGUCGACGUAGGAUAUGUAGGAUAUUCCUACAUGAGGAUCACCCAUGUUGAAAUGGAAGAAGGACAGAAGGACGUUGACCUU,,,56.7,13.6
GUAGUACAUGAGGAUCACCCAUGUGUGGGCGCGUGAGGAUAUGUCCGUACCUGGCGUACGAUAGAAGGCAUGGUGC,,,53.3,28.4
CCGGCUGCUGUGAGGAUAUGCCUGUGGGUCCGCGGGCAGAAGGCACAUGAGGAUCACCCAUGUCCUGCGGUCCC,27.1,28.3,,
AAUUAACACCAGAAGGACAUGAGGAUCACCCAUGUAGGAUAUGGGAGUGGGUCCGUUGGAGUUGGCCCGUCUCUGCGGGCUCGA,,,79.1,8.95
AGAGAAUACUCAGGAUAUCUGAAUAGAAAGAGAAGAGAAGGGAGACAUGAGGAUCACCCAUGUGAAGUCUUGAGACUACAUGGU,366,426,,
GCUGCAUAGUCAGGAUAUGCAAAGUAAUAUAUGGAAACAUAUAUUACAACAUGAGGAUCACCCAUGUAGAAGGGACUGUGCAGU,15.9,14.8,,
GAAUAAUUGAUCCAAUUUAUCUACAUGAGGAUCACCCAUGUGCAGGAUAUCGUAAAAUUUAAUAACGAGAAGGGCAAGAACGGU,135,385,,
AUCAGGCAAGGAUAUGAUAUAGGACACAUGAGGAUCACCCAUGUCCACCGAACGAUCGUUUCAGAAGGUGCACAGU,72.8,41,,
GCGUUGAUGUAGAAGGUACAUGAAUACUUUUAAUACCUCAAGUAACAUGAGGAUCACCCAUGUAGUAAGGAUAUACAUGAACGC,,,34.7,29.5
UAUUCUUACGAAGGAUAUGGUUACAUGAGGAUCACCCAUGUAUGUAUAUUGAUCUAGUUUUUUAACCAGAAGGUCGUGAGUAUA,40.4,54.2,,
CUACUCGUUGUGAGGAUAUCGUUUUCGUCACGGAUCGAGAAGGCACAUGAGGAUCACCCAUGUUUGAUGUGGAU,32.1,79.7,,
GGUGCGUAUGUGAGGAUAUGCUGGUCCUUGGAUCAGCAGAAGGCACAUGAGGAUCACCCAUGUGGUGUCGUACU,282,26.1,,
GCACGAGACUAAGGAUAUGGUGUAUCUACAUGAAACAUGAGGAUCACCCAUGUAGUAAGUAUGAUUCAGAAGGUAGAGACGUGC,,,49.7,23
UCGAACGGAAAUAAAGUAAAUAGACAUGAGGAUCACCCAUGUAAGGAUAUGCCUACUAAAAGUAGGCAGAAGGUACGCGUUCGA,17.5,19.2,,
GAGUGACAUGAGGAUCACCCAUGUGAGGAUAUCGGCCGGACCUUGUUAGCUUCCACCGCGAGAAGGCACAUCGG,23.3,27.9,,
UGCGGAAGAGGAUAUACGUAGAACUAGGUUCAUGUAAAACUACAUGAGGAUCACCCAUGUAGAAGGCUUUCGCU,15.9,20.4,,
ACAGUAUAUGUAGGAUAUCAUUGGUUAGGUAGGUGAGAAGGGCAUAGUACAUGAGGAUCACCCAUGUGUUGGUCCUCGCAGAAA,376,252,,
CUGCUUCCCAGUAUGGGUAUUUAUACAGAAGGCCAGACACAUGAGGAUCACCCAUGUCAAGUAAUGGAGGAUAUGUUAUUGUCG,,,10.9,4.97
AAAAAACAAGGAUAUACGGAUGAAGAUUGUCUUAAUUUUUGACAUGAGGAUCACCCAUGUAGAAGGUGUUAAAA,198,342,,
UUUAUGGGACAGAAGGGCAUUUACAUGAGGAUCACCCAUGUUCAUCAUUGCAGGAUAUGUAUAACAUGAGGAUCACCUAUGUAC,,,604,106
GGAAAUUAGCAAGGAUAUCGGCUUACUAUAACUUUAUGCCCUGGGACAUGAGGAUCACCCAUGUACGAGAAGGUGCUAACUACA,23.6,36.9,,
GUCAGCUCGUGAGGAUAUACAUGUGCUGGAUACAGCACUAUUAAGAUCACAUGAGGAUCACCCAUGUAGAAGGCACGAGCUGAU,49.5,643,,
CUUUUGUGAGGAUAUCAGUAGUAAAAAAAUAAAAUUACUACUGAGAAGGUACAUGAGGAUCACCCAUGUUCCUC,14.2,17.6,,
